Results published in ChEMBL document CHEMBL2157961, “Optimisation of pharmacokinetic properties in a neutral series of 11β-HSD1 inhibitors” (Bioorg Med Chem Lett, 2012).
≈ marks a conversion by molar mass, not a printed value.

Legend:
[1] = Lipophilicity, log D of the compound at pH 7.4; type: physicochemical; settings: buffer
[2] = Oral bioavailability in rat; type: ADME, organism-based; settings: in vivo
Canis familiaris = assay: Volume of distribution at steady state in dog at 1 mg/kg, po and iv; type: ADME, organism-based, Canis lupus familiaris; design: dose 1 mg/kg, route oral; settings: in vivo
[3] = Cmax in dog at 1 mg/kg, po and iv; type: ADME, organism-based, Canis lupus familiaris; design: dose 1 mg/kg, route oral; settings: in vivo
[4] = Oral bioavailability in dog at 1 mg/kg; type: ADME, organism-based, Canis lupus familiaris; settings: in vivo
[5] = Aqueous solubility in phosphate buffer at pH 7.4 after 24 hrs; type: physicochemical
Procedure, shortened: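 Solubility measured on crystalline material in aqueous phosphate buffer, pH 7.4, after 24 h at 25 °C.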

[6] = Apparent permeability across apical to basolateral side in MDCK cells at 10 uM; type: ADME, cell-based, Canis lupus familiaris; settings: dog
Procedure, shortened: (§1)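 Test compound at […] incubated on cultured MDCK cell monolayers. Apparent permeability measured in both directions, apical to basolateral and basolateral to apical.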

[7] = Apparent permeability across basolateral to apical side in MDCK cells at 10 uM; type: ADME, cell-based, Canis lupus familiaris; settings: dog; procedure, shortened: as §1

Compound	logD [1]	bioavailability [2] [%]	other results
O=C(N[C@H]1C2CC3CC1C[C@](O)(C3)C2)c1cnc(N2CCOCC2)nc1C1CCCC1	3	67	–
Cc1ncc(C(=O)N[C@H]2C3CC4CC2C[C@](O)(C4)C3)c(CC2CCCC2)n1	2.1	50	–
CCCSc1nc(N2CCOCC2)ccc1C(=O)N[C@H]1C2CC3CC1C[C@](O)(C3)C2	2.9	64	Vdss (Canis familiaris): 0.5 L/kg; bioavailability [4]: 0%
Cc1nc(N2CCOCC2)ncc1C(=O)N[C@H]1C2CC3CC1C[C@](O)(C3)C2	1.2	–	–
Cc1ccc(C(=O)N[C@H]2C3CC4CC2C[C@](O)(C4)C3)c(C2CC2)n1	1.6	75	Vdss (Canis familiaris): 0.3 L/kg; Cmax [3]: 260 nM; bioavailability [4]: 37%
CC(C)(C)c1nc(N2CCOCC2)ncc1C(=O)N[C@H]1C2CC3CC1C[C@](O)(C3)C2	2.6	100	–
Cc1ncc(C(=O)N[C@H]2C3CC4CC2C[C@](O)(C4)C3)c(C2CC2)n1	1.2	–	–
O=C(N[C@H]1C2CC3CC1C[C@](O)(C3)C2)c1cnc(N2CCOCC2)nc1C1CCCCC1	3.2	31	–
O=C(N[C@H]1C2CC3CC1C[C@](O)(C3)C2)c1cnc(N2CCOCC2)nc1C1CC1	2.1	100	Vdss (Canis familiaris): 0.9 L/kg; Cmax [3]: 360 nM; bioavailability [4]: 100%; solubility at 24 h [5]: 240 µM (≈ 95.6 µg/mL); Papp A→B at 10 µM [6]: 19 ×10⁻⁶ cm/s; Papp B→A at 10 µM [7]: 30 ×10⁻⁶ cm/s
O=C(N[C@H]1C2CC3CC1C[C@](O)(C3)C2)c1ccc(N2CCOCC2)nc1C1CC1	2	100	Vdss (Canis familiaris): 0.6 L/kg; Cmax [3]: 40 nM; bioavailability [4]: 25%
Cc1ncc(C(=O)N[C@H]2C3CC4CC2C[C@](O)(C4)C3)c(C2CCCC2)n1	2	77	Vdss (Canis familiaris): 0.9 L/kg; Cmax [3]: 170 nM; bioavailability [4]: 58%
CCCOc1nc(N2CCOCC2)ccc1C(=O)N[C@H]1C2CC3CC1C[C@](O)(C3)C2	3.8	31	–
O=C(N[C@H]1C2CC3CC1C[C@](O)(C3)C2)c1cnc(N2CCOCC2)nc1C1CCC1	2.4	45	–
Cc1ncc(C(=O)N[C@H]2C3CC4CC2C[C@](O)(C4)C3)c(CC2CC2)n1	1.2	–	–
CC1(c2nc(N3CCOCC3)ncc2C(=O)N[C@H]2C3CC4CC2C[C@](O)(C4)C3)CC1	1.8	–	–
Cc1ncc(C(=O)N[C@H]2C3CC4CC2C[C@](O)(C4)C3)c(-c2ccccc2)n1	1.1	–	–
CCCOc1nc(N2CCOCC2)ncc1C(=O)N[C@H]1C2CC3CC1C[C@](O)(C3)C2	3	36	–

Continued, in another order:

logD [1]	bioavailability [2] [%]	Compound	other results
2.5	74	CCCSc1nc(C)ncc1C(=O)N[C@H]1C2CC3CC1C[C@](O)(C3)C2	Vdss (Canis familiaris): 0.3 L/kg; Cmax [3]: 490 nM; bioavailability [4]: 110%
2.8	63	CCCSc1nc(C)ccc1C(=O)N[C@H]1C2CC3CC1C[C@](O)(C3)C2	Vdss (Canis familiaris): 0.4 L/kg; Cmax [3]: 150 nM; bioavailability [4]: 5%
1.4	100	Cc1ncc(C(=O)N[C@H]2C3CC4CC2C[C@](O)(C4)C3)c(CC(C)C)n1	–
1.9	84	Cc1ncc(C(=O)N[C@H]2C3CC4CC2C[C@](O)(C4)C3)c(C(C)(C)C)n1	–
2	0	CCCSc1ncncc1C(=O)N[C@H]1C2CC3CC1C[C@](O)(C3)C2	–
3.4	–	CCCSc1nc(N(C)C)ncc1C(=O)N[C@H]1C2CC3CC1C[C@](O)(C3)C2	–
3.8	24	CCCSc1nc(N(C)C)ccc1C(=O)N[C@H]1C2CC3CC1C[C@](O)(C3)C2	–
2.8	83	CCCSc1nc(N2CCOCC2)ncc1C(=O)N[C@H]1C2CC3CC1C[C@](O)(C3)C2	Vdss (Canis familiaris): 0.7 L/kg; Cmax [3]: 40 nM; bioavailability [4]: 10%
3.3	30	CCCSc1nc(NC)ccc1C(=O)N[C@H]1C2CC3CC1C[C@](O)(C3)C2	–
1.6	98	CCCCc1nc(C)ncc1C(=O)N[C@H]1C2CC3CC1C[C@](O)(C3)C2	–
2.9	–	CCCSc1nc(NC)ncc1C(=O)N[C@H]1C2CC3CC1C[C@](O)(C3)C2	–
